Assay results published in ChEMBL document CHEMBL1157417, “Synthetic and pharmacological studies on new simplified analogues of the potent actin-targeting Jaspamide” (Bioorg Med Chem, 2008).
The source made the active and inactive calls. No cut-off for these calls is given here.

Legend:
Assay type in all cases: functional, cell-based
[1] = tested on: A498; assay: Cytotoxicity against human A498 cells after 48 hrs by SRB binding assay; settings: A498, 48 h
Summary of the method: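 A498 kidney adenocarcinoma cells kept in R-MEM with 10% FBS and 50 µg/mL gentamycin, 37 °C, 5% CO2. Seeded at about 15% confluency and left 24 h to attach. Treated in triplicate with varying concentrations for 48 h. Survival read by sulforhodamine B binding as a percentage of control cultures.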

[2] = tested on: A498; assay: Effect on morphology in human A498 cells assessed as cell aberration at 100 umol after 16 hrs by microfilament immunofluorescence assay
Summary of the method: (§1)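 A-498 cells grown to near-confluency on glass coverslips, then exposed 16 h. Cytochalasin B served as the microfilament-depolymerising positive control. Microfilaments stained with monoclonal anti-actin and microtubules with monoclonal anti-β-tubulin, both visualised with fluorescein-conjugated anti-mouse IgG. Scored for binucleation and other cellular aberration.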

[3] = tested on: A498; assay: Effect on morphology in human A498 cells assessed as appearance of binucleated cells after 16 hrs by microfilament immunofluorescence assay; summary of the method: as §1

Row | Structure (SMILES) | IC50 [1] | Activity [2] | Activity [3]
1 | C[C@@H]1NC(=O)CC/C=C/CCCOC(=O)C[C@H](c2ccccc2)NC(=O)[C@@H](Cc2c[nH]c3ccccc23)NC1=O | 25 µM | inactive | –
2 | C[C@@H]1NC(=O)CC/C=C/CCCOC(=O)CCNC(=O)[C@@H](Cc2c[nH]c3ccccc23)NC1=O | – | inactive | –
3 | C[C@@H]1NC(=O)CCCCCCCNC(=O)C[C@H](c2ccccc2)NC(=O)[C@@H](Cc2c[nH]c3ccccc23)NC1=O | – | inactive | –
4 | C[C@@H]1NC(=O)CCNC(=O)CCCNC(=O)C[C@H](c2ccccc2)NC(=O)[C@@H](Cc2c[nH]c3ccccc23)NC1=O | – | inactive | –
5 | COc1ccc([C@H]2CC(=O)NCCCC(=O)NCCC(=O)N[C@@H](C)C(=O)N[C@H](Cc3c[nH]c4ccccc34)C(=O)N2)cc1 | – | inactive | –
6 | CC1/C=C/CCCOC(=O)C[C@H](c2ccccc2)NC(=O)[C@@H](Cc2c[nH]c3ccccc23)NC(=O)[C@H](C)NC(=O)C1 (stereo not given in full) | 25 µM | inactive | –
7 | C=C1[C@@H](C)[C@H]2[C@H](Cc3ccccc3)NC(=O)[C@]23OC(=O)/C=C/[C@H](O)CCC[C@@H](C)C/C=C/[C@H]3[C@@H]1O | – | – | Active
8 | C[C@@H]1NC(=O)CCNC(=O)CCCNC(=O)CCNC(=O)[C@@H](Cc2c[nH]c3ccccc23)NC1=O | – | inactive | –
